# Screening data: PubChem BioAssay, Broad Institute
# Sampled rows, rich in hits. Any-hit rate of the full collection: about 2.6%.
# F508del corr: correctors of CFTR F508del function in bronchial epithelial cells; CFBE cells, YFP halide quenching; stimulated with forskolin plus potentiator P3; % fluorescence drop versus neutral controls; activity (quench increase), % at 7.58 µM; 0.36% of 350,000 active;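 active means mean added fluorescence quench of at least 8% versus neutral control, with both replicates also reaching 8%; inconclusive means only one of the mean or replicate conditions met; inactive means mean below 8% and not both replicates reaching 8%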;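 further: cells transiently co-express mutant CFTR-F508del with the halide-sensitive YFP; corrector assay measuring rescue of mutant channel to the surface after 24 h compound exposure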
# ERAP1 HTS inh: ERAP1 (human) enzyme inhibition; 0.15% of 340,000 active; Q9NZ08; inhibition, % at 10.7 µM; recombinant ERAP1, Leu-AMC fluorescence, 60 min;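 active means mean replicate inhibition of at least 30%, or all replicates individually reaching that 30% level; inactive means mean below 30% and not every replicate reaching it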;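 further: 0% = neutral control wells and 100% = L-leucinethiol positive control wells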
# INS-1E GSIS act: GLuc luminescence reporter in INS-1E cells, primary screen for activators of glucose-dependent secretion of insulin; activation, % at 16.6 µM; 0.61% of 370,000 active; INS-1E GLuc reporter insulin secretion, 2-3 h;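 active means lowest replicate activation of at least 40%, so every replicate reaches that level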;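 further: 0% = median of neutral control wells and 100% = median of IBMX positive control wells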
# miR122 inh: inhibitors of miR-122 in Huh7 cells. Huh7 miR-122 Renilla luciferase sensor, 48 h; neutral wells = 0, positive control = 100. 0.3% of 340,000 active. activation (reporter increase), % at 12.5 µM;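 active means mean replicate activation score at least 90 and every replicate individually at or above 90; inconclusive means only one of the two criteria met; inactive means neither criterion met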;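 further: higher luciferase means less miR-122 activity so hits act as miR-122 inhibitors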
# DENV2 CPE: DENV2-induced cell death inhibition. DENV2-infected cells, cytopathic effect rescue, plate reader. CPE inhibition, % at 9.99 µM. 1.7% of 350,000 active. AID 651640; in the data active means CPE inhibition above about 20%, passing the limit was not always enough; inconclusive means no clear call, values can overlap the other calls; tested in BHK-21 cells;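 further: 0% = median of neutral control wells and 100% = median of positive control wells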
# E-sel inducer: induces E-selectin expression in human endothelial cells; P16581; HUVEC E-selectin immunofluorescence imaging; normalized: neutral wells 0, TNF-alpha wells 100; activation, % at 7.58 µM; 0.37% of 260,000 active; AID 686992;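 active means mean E-selectin-positive cell signal at least 10% of the positive control, reached in at least 60% of replicates, without over 20% cell loss; inconclusive means no rule given, readout overlaps actives, possibly toxicity-flagged; inactive means the rest, including those meeting only one limit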
# Target sequence (P16581 whole entry, looked up): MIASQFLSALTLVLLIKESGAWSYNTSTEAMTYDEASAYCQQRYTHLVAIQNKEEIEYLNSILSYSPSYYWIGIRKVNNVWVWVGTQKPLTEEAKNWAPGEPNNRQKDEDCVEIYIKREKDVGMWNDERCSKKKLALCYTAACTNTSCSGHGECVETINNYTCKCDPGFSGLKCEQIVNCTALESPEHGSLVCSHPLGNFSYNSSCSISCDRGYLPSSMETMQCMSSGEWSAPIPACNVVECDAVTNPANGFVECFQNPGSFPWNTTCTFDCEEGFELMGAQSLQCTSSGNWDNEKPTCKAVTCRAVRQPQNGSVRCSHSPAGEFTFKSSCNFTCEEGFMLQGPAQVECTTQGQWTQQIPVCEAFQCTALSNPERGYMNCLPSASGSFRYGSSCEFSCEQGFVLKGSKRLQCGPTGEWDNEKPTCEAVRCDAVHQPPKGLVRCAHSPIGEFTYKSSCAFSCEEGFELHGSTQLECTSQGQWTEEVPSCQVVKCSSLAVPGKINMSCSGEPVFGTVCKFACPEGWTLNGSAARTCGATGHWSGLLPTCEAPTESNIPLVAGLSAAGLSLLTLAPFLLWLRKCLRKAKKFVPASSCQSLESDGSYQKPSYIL
#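 Assay system: HUVEC, human umbilical vein endothelial cells / Amount: 3,000 HUVEC/well / Controls: TNF-alpha positive control, DMSO neutral control / Compound dosing: single concentration / Medium: EGM-2 over gelatin coat / Evaluation: percent E-selectin-positive cells / Signal: immunofluorescence imaging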
# Numbers without * were called inactive; ? = inconclusive; · = no result shown; ! = a repeat was not active; [ ] = dose if it differs, or a comment.
SMILES,F508del corr,ERAP1 HTS inh,INS-1E GSIS act,miR122 inh,DENV2 CPE,E-sel inducer
CN1c2ccc(C#Cc3cccnc3)cc2[C@H]2[C@H](CCN2S(=O)(=O)c2cccc(F)c2)[C@H]1CO,2,-3,8,-7[16.7 µM],-4,0
O=C(C[C@H]1CC[C@H]2[C@@H](COC[C@H](O)CN2Cc2ccccc2F)O1)N1CCc2ccccc2C1,-5,3,-13,30[16.7 µM],28*,0
CCCCCCCCOC(=O)c1nc(Cl)c(Cl)c(N)c1Cl,-1,3,60*,-5,-2,·
CCCCn1cnc2c(c(CC#N)nn2-c2ccccc2)c1=N,9.4*,4,-4,-4,3,0
CN(C)CC#Cc1ccc([C@@H]2[C@H](CO)N3CCCCN(C(=O)Nc4cc(F)ccc4F)C[C@@H]23)cc1,0,1,2,-9[16.7 µM],-14,0
CCc1ccc(C(=O)NNc2ccccc2F)cc1,1,-3,·,-3,9,0
O=c1[nH]c(CN2CCN(c3ccc(O)cc3)CC2)nc2scc(-c3ccc(Cl)cc3)c12,13*,5,53*,·,3,0
C[C@@H]1CN([C@H](C)CO)S(=O)(=O)c2ccc(C3=CCCC3)cc2O[C@@H]1CN(C)C(=O)c1ccccc1,-3,1,-2,-9[16.7 µM],-4,-1
COCCNC(=O)C1CCCN(C(=O)c2cc(C)n(C(C)(C)C)n2)CC1 (stereo not drawn),-4,-3,·,-4,-2,·
O=C(C[C@H]1CC[C@H](NC(=O)Nc2ccc(F)cc2)[C@H](CO)O1)NCc1ccccn1,1,-4,10,·,4,0
O=C(O)CCCC(=O)N1CCN(c2nc(-c3ccccc3)c3ccccc3n2)CC1,-3,7,61*,-4,-2,0
CCCNC(=O)N1C[C@@H]2[C@H](c3ccccc31)[C@H](CO)N2Cc1ccc(OC)cc1,8.2*,0,-12,-20[16.7 µM],3,1
COc1ccc(NC(=O)Nc2ccc3c(c2)C(=O)N([C@H](C)CO)C[C@@H](C)[C@@H](CN(C)S(=O)(=O)c2ccc(Cl)cc2)OCCCC[C@H](C)O3)cc1,-2,-1,34,5[16.7 µM],40*,·
COc1ccccc1NS(=O)(=O)c1cc(NC(=S)NCC2CCCO2)ccc1C (stereo not drawn),-3,-4,0,99*,14,-1
N#C[C@H]1[C@H](c2ccc(-c3ccccc3F)cc2)[C@@H](CO)N1C(=O)C1CC1,2,-1,7,·,30*,2
Cn1cnnc1SCC(=O)Nc1ccc(S(=O)(=O)N2CCOCC2)cc1,12*,0,-3,0,?,0
CO[C@@H]1CN(C)C(=O)c2cc(NS(=O)(=O)c3ccccc3)ccc2OC[C@H](C)N(C)C[C@H]1C,·,-1,0,1[16.7 µM],21*,0
Cc1cc(C(=O)COC(=O)c2cccc(S(=O)(=O)N(C)C)c2)c(C)n1CC1CCCO1 (stereo not drawn),-1,2,-16,-1,10,0
O=C(C[C@H]1CC[C@@H](NC(=O)C2CC2)[C@H](CO)O1)NCCCN1CCOCC1,-2,0,-11,-2[16.7 µM],-12,0
COc1cc(/C=C(\C#N)C(=O)NCc2ccccc2)ccc1OCc1ccc(C(=O)O)cc1,-1,·,-75,9,·,6
CCCCOc1ccc(C(=O)N/N=C/c2ccc(OCCN3CCCCC3)c(OC)c2)cc1,2,-1,·,3,32*,·
C[C@H]1CN([C@@H](C)CO)C(=O)Cc2cc(NC(=O)NC3CCCCC3)ccc2O[C@@H]1CN(C)C(=O)NC1CCCCC1,1,3,8,-5[16.7 µM],-2,2
COc1cccc(C(=O)Nc2ccc3c(c2)C(=O)N(C)[C@@H]2CC[C@@H](CC(=O)NCCCN4CCOCC4)O[C@H]2CO3)c1,·,-8,1,·,1,0
COc1ccc(CN(C)C[C@@H]2Oc3ccc(NC(=O)CCN4CCOCC4)cc3C(=O)N([C@@H](C)CO)C[C@@H]2C)cc1,2,-1,21,-2[16.7 µM],-4,0
COc1ccc(S(=O)(=O)N[C@@H]2CC[C@H](CC(=O)O)O[C@@H]2CO)cc1,1,1,21,·,0,0
SMILES,F508del corr,ERAP1 HTS inh,INS-1E GSIS act,miR122 inh,DENV2 CPE,E-sel inducer
NNc1nc(-c2ccccc2)c2cc(Cl)ccc2n1,-1,-3,36,·,-5,0
C[C@H](CO)N1C[C@H](C)[C@H](CN(C)Cc2ccc(C(=O)Nc3ccccc3N)cc2)Oc2ccc(N(C)C)cc2C1=O,1,10,26,?,-13,-1
O=C(NC1Cc2ccccc2C1)[C@H]1N[C@H]2c3ccc(C4=CCCC4)c(=O)n3C[C@H]2[C@@H]1CO,0,0,-1,-2[16.7 µM],2,0
CCCCCCc1ccc(N2C[C@H](CCCCC)[C@@H](CC(=O)NCc3ccc(OC)cc3)C2=O)cc1,3,-6,·,-1,95*,·
C[C@@H]1CN([C@H](C)CO)C(=O)c2cc(C3=CCCC3)cnc2O[C@@H]1CN(C)C(=O)c1cccnc1,-1,2,-8,-10[16.7 µM],0,0
O=c1[nH][nH]c2c1C(c1ccc(Cl)c(Cl)c1)OC(CCc1ccccc1)C2 (stereo not drawn),7,-5,56*,·,?,0
Cc1cc(C)cc(NC(=O)Cn2nnc(C(=O)NCc3cccs3)c2N)c1,0,-1,9,9,27*,0
O=C1CCN(CCc2ccccc2)CCN1[C@H](COc1ccccc1)c1ccccc1,1,·,-7,5,99*,0
CN(CC(=O)Nc1ccc(F)cc1)CC(=O)N1CCc2ccccc21,3,-1,1,-3,?,3
CS(=O)(=O)N(CC(=O)NCc1cccnc1)Cc1ccc(Cl)cc1,·,·,·,-4,·,·
Cc1ccc(S(=O)(=O)Nc2ccc3c(c2)C(=O)N([C@H](C)CO)C[C@@H](C)[C@H](CN(C)Cc2ccc(-c4ccccc4)cc2)O3)cc1,2,-4,-25,-8[16.7 µM],2,157*
COc1cc(/C=N/NC(=O)COc2ccccc2[N+](=O)[O-])ccc1OC(=O)c1ccco1,2,-3,-2,·,27*,·
Cc1ccc(S(=O)(=O)N(C)C[C@@H]2Oc3ccc(NC(=O)CCC(F)(F)F)cc3C(=O)N([C@H](C)CO)C[C@@H]2C)cc1,-1,1,-1,3[16.7 µM],47*,0
CCCNC(=O)N(C)C[C@@H]1Oc2cc(-c3ccc(C)cc3)ccc2S(=O)(=O)N([C@H](C)CO)C[C@H]1C,0,-1,-4,14[16.7 µM],-8,-2
N#Cc1ccc(-c2ccc(C3[C@H]4CNC[C@@H]3N4C(=O)NC3CCCCC3)cc2)cc1 (stereo partly drawn),-2,·,-8,·,23*,0
CCCNC(=O)C[C@H]1CC[C@@H]2[C@H](COC[C@H](O)CN2C(=O)c2cccnc2)O1,0,-2,-3,-3[16.7 µM],-6,0
COc1ccc(-c2nc(C)ncc2N=Nc2ccccc2)cc1,·,·,·,1,·,·
NC(=O)C1=CC2C3C=CC2(O)C(=O)OC3O1 (stereo not drawn),2,-1,-2,136*,4,0
CCOC(=O)Cc1csc(N/N=C/c2ccc(C(F)(F)F)cc2)n1,1,-7,-6,·,-7,-2
COc1ccc(/C=C2\SC(=O)N(CCC(=O)Nc3ccccc3)C2=O)cc1OC,·,·,53*,·,·,·
Cc1ccc(S(=O)(=O)N(C)C[C@H]2OCCCC[C@H](C)Oc3ccc(NC(=O)Cc4ccccc4)cc3C(=O)N([C@@H](C)CO)C[C@H]2C)cc1,-1,1,-18,7[16.7 µM],-9,·
